{
  "source": "ChEMBL document CHEMBL3817728",
  "about": "“Synthesis, Evaluation, and Mechanism Study of Novel Indole-Chalcone Derivatives Exerting Effective Antitumor Activity Through Microtubule Destabilization in Vitro and in Vivo” (J Med Chem, 2016)",
  "key": {"[1]": {"test": "Cytotoxicity against human HCT8 cells assessed as cell viability after 48 hrs by MTT assay", "assay_type": "functional, cell-based", "details": "HCT-8, 48 h", "procedure,_shortened": "(§1)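 Cancer cell lines treated with compound for 48 h, and viability read by MTT assay. IC50 given as mean ± SD from at least three independent experiments.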"}, "[2]": {"test": "Cytotoxicity against human HCT8/VCT cells assessed as growth inhibition after 48 hrs by MTT assay", "assay_type": "functional, cell-based", "procedure,_shortened": "(§2)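 Drug-resistant lines were tested by a 48 h MTT viability assay. IC50 was derived from dose-response curves and reported as mean ± SE of at least three independent experiments.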"}, "[3]": {"test": "Metabolic stability in Sprague-Dawley rat liver microsomes assessed as compound remaining at 120 mins in presence of NADPH regenerating system by HPLC method", "assay_type": "ADME", "details": "read-out: Stability", "procedure,_shortened": "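Rat liver microsomes incubated with compound at 37 ℃ for indicated times in buffer containing NADPH regenerating system; residual parent determined by HPLC.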"}, "[4]": {"test": "Metabolic stability in Sprague-Dawley rat liver microsomes assessed as compound remaining at 30 mins in presence of NADPH regenerating system by HPLC method", "assay_type": "ADME", "details": "read-out: Stability", "procedure,_shortened": "(§3)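 Test compound incubated with rat liver microsomes at 37 ℃ in buffer containing an NADPH regenerating system for the stated time. Remaining parent compound was quantified by HPLC.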"}, "[5]": {"system": "HeLa", "test": "Cytotoxicity against human HeLa cells assessed as cell viability after 48 hrs by MTT assay", "assay_type": "functional, cell-based", "procedure,_shortened": "as §1"}, "[6]": {"test": "Metabolic stability in Sprague-Dawley rat liver microsomes assessed as compound remaining at 90 mins in presence of NADPH regenerating system by HPLC method", "assay_type": "ADME", "details": "read-out: Stability", "procedure,_shortened": "as §3"}, "[7]": {"test": "Cytotoxicity against human MCF7/DX cells assessed as growth inhibition after 48 hrs by MTT assay", "assay_type": "functional, cell-based", "procedure,_shortened": "as §2"}, "[8]": {"system": "A2780", "test": "Cytotoxicity against human A2780 cells assessed as cell viability after 48 hrs by MTT assay", "assay_type": "functional, cell-based", "details": "A2780, 48 h", "procedure,_shortened": "as §1"}, "[9]": {"test": "Cytotoxicity against human Bel7402 cells assessed as cell viability after 48 hrs by MTT assay", "assay_type": "functional, cell-based", "details": "Bel-7402, 48 h", "procedure,_shortened": "as §1"}, "[10]": {"system": "A549", "test": "Cytotoxicity against human A549 cells assessed as cell viability after 48 hrs by MTT assay", "assay_type": "functional, cell-based", "details": "A549, 48 h", "procedure,_shortened": "as §1"}, "[11]": {"test": "Metabolic stability in Sprague-Dawley rat liver microsomes assessed as compound remaining at 60 mins in presence of NADPH regenerating system by HPLC method", "assay_type": "ADME", "details": "read-out: Stability", "procedure,_shortened": "as §3"}, "[12]": {"test": "Cytotoxicity against human A2780/TAX cells assessed as growth inhibition after 48 hrs by MTT assay", "assay_type": "functional, cell-based", "procedure,_shortened": "as §2"}, "[13]": {"system": "MCF7", "test": "Cytotoxicity against human MCF7 cells assessed as cell viability after 48 hrs by MTT assay", "assay_type": "functional, cell-based", "details": "MCF7, 48 h", "procedure,_shortened": "as §1"}, "[14]": {"system": "A549", "test": "Antitumor activity against human A549 cells xenografted in BALB/c nude mouse assessed as tumor growth inhibition at 30 mg/kg, ip administered every other day for 1 month measured every other day post dose relative to vehicle-treated control", "assay_type": "functional", "details": "read-out: TGI"}, "[15]": {"test": "Solubility of the compound in sodium phosphate buffer at pH 7.4 at 25 +/- 1 degC", "assay_type": "physicochemical"}, "[16]": {"system": "Mus musculus", "test": "Toxicity in BALB/c nude mouse xenografted with human A549 cells assessed as loss of body weight at 30 mg/kg, ip administered every other day for 1 month measured every other day post dose relative to vehicle-treated control", "assay_type": "organism-based", "details": "in vivo"}},
  "data": [
    {"compound": "COc1ccc(/C=C\\c2cc(OC)c(OC)c(OC)c2)cc1O", "note": "[COMBRETASTATIN A4]", "values": [
      {"measurement": "IC50", "setting": "[1]", "value": 0.0017, "unit": "µM"},
      {"measurement": "IC50", "setting": "[2]", "value": 0.005, "unit": "µM"},
      {"measurement": "remaining at 2 h", "setting": "[3]", "value": 20.7, "unit": "%"},
      {"measurement": "remaining at 0.5 h", "setting": "[4]", "value": 68.1, "unit": "%"},
      {"measurement": "IC50", "setting": "[5]", "value": 0.012, "unit": "µM"},
      {"measurement": "remaining at 1.5 h", "setting": "[6]", "value": 23.1, "unit": "%"},
      {"measurement": "IC50", "setting": "[7]", "value": 0.027, "unit": "µM"},
      {"measurement": "IC50", "setting": "[8]", "value": 0.009, "unit": "µM"},
      {"measurement": "IC50", "setting": "[9]", "value": 0.003, "unit": "µM"},
      {"measurement": "IC50", "setting": "[10]", "value": 0.005, "unit": "µM"},
      {"measurement": "remaining at 1 h", "setting": "[11]", "value": 28.6, "unit": "%"},
      {"measurement": "IC50", "setting": "[12]", "value": 0.058, "unit": "µM"}
    ]},
    {"compound": "COc1ccc2c(/C=C(\\C)C(=O)c3cc(OC)c(OC)c(OC)c3)cn(P(=O)([O-])[O-])c2c1.[Na+].[Na+]", "values": [
      {"measurement": "IC50", "setting": "[1]", "value": 0.092, "unit": "µM"},
      {"measurement": "IC50", "setting": "[13]", "value": 0.038, "unit": "µM"},
      {"measurement": "IC50", "setting": "[5]", "value": 0.078, "unit": "µM"},
      {"measurement": "IC50", "setting": "[8]", "value": 0.043, "unit": "µM"},
      {"measurement": "inhibition in vivo at 30 mg/kg", "setting": "[14]", "value": 70.4, "unit": "%"},
      {"measurement": "IC50", "setting": "[9]", "value": 0.061, "unit": "µM"},
      {"measurement": "IC50", "setting": "[10]", "value": 0.056, "unit": "µM"},
      {"measurement": "solubility", "setting": "[15]", "value": 125, "unit": "mg/mL"},
      {"measurement": "Activity", "setting": "[16]", "value": "Non-toxic"}
    ]}
  ]
}
